Bioassay records as filed in PubChem.
CYP2C19 act: cytochrome P450 2C19 (human) activation; 96,000 tested, under 10 active; AID 1025; recombinant CYP2C19, luciferin-H EGE luminescence; hits give high values; 0 = fully inhibited enzyme, 1 = untreated enzyme; activation factor at 5 µM; P33261;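 active = activation factor of at least 2 at 5 µM in the primary screen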
Target sequence (P33261 whole entry, looked up): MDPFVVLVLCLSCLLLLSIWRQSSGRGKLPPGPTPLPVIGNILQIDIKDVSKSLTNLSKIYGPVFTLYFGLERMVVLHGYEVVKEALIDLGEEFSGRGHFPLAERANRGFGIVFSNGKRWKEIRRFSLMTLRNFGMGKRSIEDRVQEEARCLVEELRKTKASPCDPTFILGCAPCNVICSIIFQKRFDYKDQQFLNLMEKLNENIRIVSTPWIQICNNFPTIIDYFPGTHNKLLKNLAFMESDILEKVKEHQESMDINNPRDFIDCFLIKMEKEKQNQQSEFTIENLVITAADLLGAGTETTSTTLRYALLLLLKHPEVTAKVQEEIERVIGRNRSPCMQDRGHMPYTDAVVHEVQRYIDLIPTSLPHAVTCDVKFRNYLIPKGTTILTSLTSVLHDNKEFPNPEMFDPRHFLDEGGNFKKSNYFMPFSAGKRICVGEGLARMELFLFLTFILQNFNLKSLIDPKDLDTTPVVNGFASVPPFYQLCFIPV
CYP2C9 activ: increases human cytochrome P450 2C9 activity; P11712; recombinant CYP2C9, luciferin-H conversion, luminescence; hits give high values; factor 1 = untreated enzyme, 0 = blocked; activation factor at 5 µM; 1.4% of 96,000 active; AID 1024;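 active = activation factor of 2 or more for CYP2C9 at a 5 µM dose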
CYP2C9 inh: inhibitors of human CYP2C9 | P11712 | CYP2C9 Supersomes, luciferin-H conversion, luminescence | inhibition, % at 5 µM | 20% of 96,000 active | AID 777;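 active = blocking of liver enzyme CYP2C9 beyond about 50% at 5 µM, limit read from the data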
CYP2C19 inh: inhibitors of human CYP2C19 | CYP2C19 Supersomes, luciferin-H EGE luminescence, 30 min | inhibition, % at 5 µM | P33261 | 21% of 96,000 active;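 active = CYP2C19 inhibition above a set limit at 5 µM in the primary screen, cut at about 50% in these data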
tolC growth inh: blocks growth of E. coli BW25113 tolC mutant | OD615 | growth inhibition, % at 10 µM (by protocol) | 2.2% of 65,000 active | AID 573;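 active = growth inhibition at or above a cutoff equal to the mean over every tested compound plus 3 SD, cut at about 60% in these data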;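 note: growth measured after 20 h incubation at 37 °C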
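Test system: tolC-deleted E. coli BW25113; medium: LB with kanamycin 50 µg/mL; compound: single-point testing at 10 µM; incubation: 20 h compound exposure of bacteria at 37 °C; signal: OD at 615 nm; evaluation: growth inhibition in percent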
E coli WT exp: blocks growth of wild type E. coli BW25113. OD600 absorbance. growth inhibition, % at 100 µM. 0.15% of 98,000 active. AID 710;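 active = growth inhibition above about 50% at one test dose, limit read from the data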;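 note: growth measured after 20 h incubation at 37 °C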
Large screens that a line does not name were inactive. Most compounds without a hit are left out; they make up all but 29% or so of the library.

CCOC(=O)c1nn(-c2cccc(Cl)c2)c(C)c1C(C)=O	CYP2C9 inh 64, CYP2C19 inh 100 (no result: tolC growth inh)
CN(C)CC(C)(C)CNS(=O)(=O)CC12CCC(CC1=O)C2(C)C (stereo not drawn)	none (no result: tolC growth inh)
Cc1ccc(Nc2nc(-c3c(C)nc4ccccn34)cs2)cc1	CYP2C19 inh 67 (no result: tolC growth inh)
CCCn1c(=O)n(C)c(=O)c2c3oc(=O)c(NC(=O)c4ccc(F)cc4)cc3[nH]c21	none (no result: CYP2C19 act, CYP2C9 activ, CYP2C9 inh, CYP2C19 inh, E coli WT exp)
CC(=O)Cc1nsc(NC(=O)c2cc(-c3ccccc3Cl)oc2C)n1	none
CCOc1ccc(N(CC(=O)NC(C)CC)S(C)(=O)=O)cc1 (stereo not drawn)	CYP2C19 inh 65 (no result: tolC growth inh)
O=C(O)c1cccc(CSc2nnc(COc3ccccc3)o2)c1	none
Cc1cc(C)n(S(=O)(=O)c2ccc(C(C)(C)C)cc2)n1	CYP2C19 inh 76
Cc1cccc(-n2ncc3c(N4CCN(c5nc(C)cc(C)n5)CC4)ncnc32)c1	none (no result: CYP2C19 act, CYP2C9 activ, CYP2C9 inh, CYP2C19 inh, E coli WT exp)
O=C(CSc1ncc(-c2ccc(F)cc2)n1Cc1ccco1)Nc1nccs1	none
O=S(=O)(N/N=C\C=C\c1ccccc1)c1ccc(Br)cc1	CYP2C9 inh 97 (no result: tolC growth inh)
Cc1ccccc1-c1nc(CN2CCCC(C(=O)NCc3cccnc3)C2)c(C)o1 (stereo not drawn)	none
CSc1ccc(S(=O)(=O)Nc2ccc3c(c2)OCCO3)cc1	CYP2C19 inh 68
O=C(c1cccc(-n2cnnn2)c1)N1CC=C(c2ccccc2)CC1	none
Cc1cc(=O)oc2ccc(OCC(=O)N3CCc4ccccc43)cc12	CYP2C9 inh 72
COC(=O)c1cc(=O)n(Cc2ccc3c(c2)OCO3)c(=Nc2ccc(F)c(Cl)c2)s1	CYP2C9 inh 57 (no result: tolC growth inh)
CCc1ccc(OCC(=O)N/N=C2\CC(=O)c3ccccc32)cc1	CYP2C19 inh 82 (no result: tolC growth inh)
CCOC(=O)CCCc1c[nH]c2ccccc12	none (no result: tolC growth inh)
C/C(=N/OCC(=O)Nc1ccc(C)cc1C)c1cccs1	CYP2C9 inh 98.4, CYP2C19 inh 93.4 (no result: tolC growth inh)
O=C(COC(=O)c1cccs1)c1ccccc1	CYP2C9 inh 78, CYP2C19 inh 89
O=C1CC(C(=O)N(c2ccc(F)cc2)C(C(=O)NC2CCCC2)c2ccccn2)CS1 (stereo not drawn)	none
Cc1nc2ccccn2c1-c1csc(NCc2ccco2)n1	CYP2C9 inh 59, CYP2C19 inh 72
COc1ccc(NC(=O)c2ccc(S(=O)(=O)N3CCOCC3)cc2)c(OC)c1	CYP2C9 activ 2.6
Cc1nnsc1SCC(=O)O	none (no result: tolC growth inh)
CCn1c2ccccc2c2cc(NC(=O)CSc3nnc(-c4cccc(OC)c4)n3N)ccc21	none (no result: tolC growth inh)
O=C(CSc1nnc(-c2ccncc2)n1-c1ccc(Cl)cc1)NCc1cccs1	CYP2C9 inh 77, CYP2C19 inh 96 (no result: tolC growth inh)
O=C(NCc1ccco1)C(c1ccc(F)cc1)N(CC1CCCO1)C(=O)Cn1nnc2ccccc21 (stereo not drawn)	none
CCc1nc2c(sc3nc(N4CCOCC4)c4c(c32)CC(C)(C)OC4)c(=O)o1	CYP2C9 inh 61 (no result: E coli WT exp)
Cc1cc(C)nc(/N=C/c2c(O)n(C)c(=O)n(C)c2=O)n1	none (no result: E coli WT exp)
COC(=O)C1=CN(CC2CCCO2)C=C(C(=O)OC)C1c1ccsc1 (stereo not drawn)	CYP2C9 inh 52
CCOc1ccc(C(Nc2ccc(C)cc2)P2(=O)OCCC(C)O2)cc1 (stereo not drawn)	CYP2C9 inh 58, CYP2C19 inh 54 (no result: tolC growth inh)
Cc1cc(C)nc(-n2c(Nc3ccccc3)cc(=O)c3c(C)n(-c4ccccc4)c(=O)nc32)n1	none (no result: CYP2C19 act, CYP2C9 activ, CYP2C9 inh, CYP2C19 inh, E coli WT exp)
Cc1ccc2c(c1)N(CCCC(=O)NCCCN1CCCC1=O)C(=O)CO2	none (no result: CYP2C19 act, CYP2C9 activ, CYP2C9 inh, CYP2C19 inh, E coli WT exp)
Cc1noc(C(=O)NCc2ccc(F)cc2)c1Cl	none (no result: tolC growth inh)
Cc1ccc(CNS(=O)(=O)N(C)C)cc1	CYP2C19 inh 62 (no result: tolC growth inh)
O=C(NCc1ccco1)c1ccc(COCC(F)(F)C(F)F)cc1	none
Nc1nc(-c2ccco2)c(-c2ccco2)s1	CYP2C9 inh 77.3, CYP2C19 inh 78.5
N#C/C(C(=O)N1CCOCC1)=C1/SC=C(c2ccccc2)N1c1ccccc1	none (no result: CYP2C19 act, CYP2C9 activ, CYP2C9 inh, CYP2C19 inh, E coli WT exp)
CC1CCN(c2c(NCc3ccc(C(=O)NCC4COc5ccccc5O4)cc3)c(=O)c2=O)CC1 (stereo not drawn)	none (no result: CYP2C19 act, CYP2C9 activ, CYP2C9 inh, CYP2C19 inh, E coli WT exp)
COc1ccc(N=C2NC(=O)S/C2=C\c2ccc(N(C)C)cc2)cc1	CYP2C9 inh 94 (no result: tolC growth inh)
Cc1cccc(Nc2nc(N)nc(CSc3nccn3C)n2)c1	none (no result: tolC growth inh)
COc1cc(NC(=O)c2ccc(S(=O)(=O)N(C)C)cc2)cc(OC)c1OC	none
COCCn1nnnc1CN1CCC(Cc2ccccc2)CC1	none (no result: CYP2C19 act, CYP2C9 activ, CYP2C9 inh, CYP2C19 inh)
CC1CN(C(=O)CN2C(=O)c3ccccc3S2(=O)=O)CC(C)O1 (stereo not drawn)	none
Cc1cc(=O)[nH]c(SCC(=O)Nc2cccc3ccccc23)c1C#N	CYP2C9 inh 86 (no result: tolC growth inh)
CCN1C=CC(=C2C(=O)c3ccccc3C2=O)C=C1	none
CC1C(C(=O)Nc2ccccc2)CCCC1(C)C(=O)O (stereo not drawn)	none (no result: tolC growth inh)
COc1ccc(-c2cc(C(=O)N3CCCc4ccccc43)no2)cc1OC	none
COc1ccc(S(=O)(=O)NCc2ccccn2)cc1	none (no result: tolC growth inh)
COc1ccc(CCNC(=O)c2c(O)c3c([nH]c2=O)CCCC3)cc1OC	none (no result: CYP2C19 act, CYP2C9 activ, CYP2C9 inh, CYP2C19 inh, E coli WT exp)
CCN(Cc1ccccc1)C(c1ccc(C)cc1)c1nnnn1C(C)(C)C (stereo not drawn)	none (no result: tolC growth inh)
CCOC(=O)c1ccccc1NC(=O)c1ccc(N(C)S(C)(=O)=O)cc1	none
CS(=O)(=O)N(Cc1ccccc1)c1ccc(C(=O)NC2CCCCC2O)cc1 (stereo not drawn)	CYP2C19 inh 52
COc1nc(N(C)C)nc(N(OC)S(=O)(=O)c2ccccc2Cl)n1	CYP2C9 inh 72, CYP2C19 inh 90
O=C(NCc1cccs1)C1CCC(CNS(=O)(=O)c2ccc(Br)s2)CC1 (stereo not drawn)	none
CC(C)n1c(CCCO)nc2ccccc21	none (no result: E coli WT exp)
COc1ccccc1-n1c(C)cc(C=O)c1C	CYP2C9 inh 54 (no result: tolC growth inh)
COC(=O)c1c(C)n(-c2ccc(C)cc2)c2ccc(O)cc12	CYP2C19 inh 53 (no result: tolC growth inh)
Clc1ccc(-c2nnc3n2CCCS3)cc1	none (no result: tolC growth inh)
Cc1nc2ccc(-c3ccccc3)cc2o1	none
CCOC(=O)c1ccccc1NC1c2ccccc2C(=O)N1c1cc(C)ccn1 (stereo not drawn)	CYP2C9 inh 83, CYP2C19 inh 96 (no result: tolC growth inh)
O=C(CN1CCN(C(=O)c2cccs2)CC1)NC1CCCCC1	none
CC(C)(C)c1ccc(NC(=O)COc2ccc(-n3ccnc3)cc2)cc1	CYP2C9 inh 98.9, CYP2C19 inh 99.0 (no result: tolC growth inh)
CC1(C)Oc2ccc(NC(=O)C3COc4ccccc4O3)cc2O1 (stereo not drawn)	CYP2C9 inh 75.6, CYP2C19 inh 93.0
CCCCN(CCCC)CC(O)CN1C(=O)NC(C)(C)C1=O (stereo not drawn)	none (no result: tolC growth inh)
Cc1noc(C)c1CSc1nc2sc(C)c(C)c2c(=O)n1C1CCCC1	CYP2C9 inh 89.5
